Source: the EternaBench riboswitch data

Tested on: MS2 coat protein
Assay: apparent Kd, MS2 coat protein; higher = weaker binding; RNA-MaP array; FMN 200 µM where present
Method in brief: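 Designs were transcribed by stalled E. coli RNA polymerase on Illumina sequencing-chip clusters. They were titrated with SNAP-549-labelled MS2 coat protein from 0.7 or 1.5 nM, doubling to 3 µM, without and then with constant ligand. Buffer: 100 mM Tris-HCl pH 7.5, 80 mM KCl, 4 mM MgCl2, BSA, DTT, yeast tRNA, Tween-20. Green signal was normalised to red-channel RNA signal and control-cluster median Fmax. Apparent Kd is the median of filtered per-cluster binding-curve fits.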

[1] = designed as: OFF switch for flavin mononucleotide, no ligand
[2] = ligand present: flavin mononucleotide, designed as: OFF switch for flavin mononucleotide
[3] = designed as: ON switch for flavin mononucleotide, no ligand
[4] = ligand present: flavin mononucleotide, designed as: ON switch for flavin mononucleotide

Sequence | apparent Kd [1] [nM] | apparent Kd [2] [nM] | apparent Kd [3] [nM] | apparent Kd [4] [nM]
GGUGCGUUUGUGAGGAUAUGCUGGUCCUUGGUUCUGCAGAAGGCACAUGAGGAUCACCCAUGUGGUGUCGUACC | 77 | 162 |  | 
CAUACACAUGAGGAUCACCCAUGUGAGGAUAUGCGUACGUUGUCCGUAGGCGACGUGCGCAGAAGGCGCUUGGU | 57.1 | 68.6 |  | 
CUGCUCCGUGUAGGAUAUGCAUACUCCCAUUAUGCAGAAGGACAUGAGGAUCACCCAUGUAUGUUAUUAUCAUGUGUUGCGUGC | 42.5 | 185 |  | 
AGCGAACAGGCUAACAUGAGGAUCACCCAUGUGGACUCAUGGUAGGAUAUCGGGAAGGAGGAAACCGAGAAGGGCCGGUGAGCU |  |  | 254 | 62.8
ACUGCUCGAGGAUAUACAUGAGGAUCACCCAUGUAACCCAGAAGCACGGCCUCAGGAUGUAGAAGGCGACGCAA | 13.1 | 13.2 |  | 
UUUUUGUGAGGAUAUUAGUAGUAAAUAAAUAAAAUUAUUACUGAGAAGGCACAUGAGGAUCACCCAUGUUCCUU | 14.8 | 68.1 |  | 
GGUACCAUCACAGGAUAUCGUAUCCUUUGGGUACGAGAAGGGUGAUAACAUGAGGAUCACCCAUGUGGUACCGGGCGUGAGCCC |  |  | 1340 | 323
ACUUGUUAGUAGAAGGUAGUUAUUAUAUUAAUCAUGUAUACAUGAGGAUCACCCAUGUUGAUUUCUAAGGAUAUACAUCGAUAG | 81.4 | 59 |  | 
CCGCAAAUGCAGGAUAUCGUAUCGGAUACGAUACGAGAAGGGCAUACAUGAGGAUCACCCAUGUGUCCUAGCGG | 16.6 | 35.2 |  | 
UCCUUGUAAGGAUAUCGACGGCUACUCAAUUAAGCCGAUGCUGAGAAGGUACAUGAGGAUCACCCAUGUCUGGU | 52.1 | 275 |  | 
UGGGCGAGCCCAGUACUCACACAUGAGGAUCACCCAUGUGACGAGGAUAUAGACAGCGAUGCGUGCUAGAAGGCGUCACGGUAG | 10.9 | 35.3 |  | 
AAUUUACAUGAGGAUCACCCAUGUCAGGAUAUGGUUUUAUUUUUUUCUUUUCUUGAUUCCAGAAGGGACAGCUA | 127 | 68.3 |  | 
UUAUAAAGUGUGAGGAUAUGCUGGUCCUUAGAUCAGCAGAAGGCACAUGAGGAUCACCCAUGUAAUAUAUUUUU | 38.4 | 185 |  | 
AUGGAUAUCACAGGAUAUGAUAUGGAUACCAUAUCAGAAGGGUGAUCCAUCCUAUGUAAAUACAUGAGGAUCACCCAUGUGUCC |  |  | 15.1 | 31.6
CUGAUGUGAGGAUAUCUAAAAGAAACUGGGCAAAUACCCAGAGAGAAGGCACAUGAGGAUCACCCAUGUAACGA | 21.3 | 86.8 |  | 
GGUGCGUAUGUGAGGAUAUGCUGGUCCUUGGAUCGGCAGAAGGUACAUGAGGAUCACCCAUGUGGUGUCGUUCC | 97.5 | 289 |  | 
CUCGAGCCAAGGCUCGCGAGUACACAGGAUAUGGAAAGUCACAUGAGGAUCACCCAUGUCCAAAACCAGAAGGGUGAGACUAAG |  |  | 425 | 85.7
GCGUAACAUGAGGAUCACCCAUGUACUCGAGAAAUCGAGUGUAGAAGGGUGACCGGUCGUUUGGCACAGGAUAUACACGCUGUG |  |  | 31.1 | 14.1
UAUAUACAUGAGGAUCACCCAUGUAAGGAUAUGCUUUAUUAUUAUUAUUAUUAUUAUUGCAGAAGGUACAAUAU | 32 | 29.8 |  | 

Sequence | apparent Kd [1] [nM] | apparent Kd [2] [nM] | apparent Kd [3] [nM] | apparent Kd [4] [nM]
AAGAAGUCAGGAUAUGCUAAAGAAAUAAAAAGAAAGAAAGAACAUGAGGAUCACCCAUGUAGAAGGGACAAGAA | 42.9 | 40.6 |  | 
CACCGCGACAACGCGGUGUCACAUGAGGAUCACCCAUGUUCACAGGAUAUGCGAUAGCCAACGAAGCAGAAGGGUGAUUACUUA |  |  | 41.1 | 111
UAUAUAUAAUAUAUUAACAUGAGGAUCACCCAUGUCGCUAGACAGGAUAUAUUUAAUUUUUUUAAGUAGAAGGGUCAUAUAAUU |  |  | 68.3 | 80.9
AAGAAGUGAGGAUAUCGAAGACAAAAAAAAAAAAAGUCGAACGAGAAGGCACAUGAGGAUCACCCAUGUAAGAA | 30.2 | 33.4 |  | 
CGUAGGUAGCUGGAGGAUAUUCGAGUGGUAACAUGAGGAUCACCCAUGUGGUGAGAGGAACAUGAGGAGAAGGCUAGCUGCCUGC |  |  | 1290 | 1530
AAGGAUAGAGGAUAUGCAUAGAUACAGAUUCAUGUAGAACUACAUGAGGAUCACCCAUGUAGAAGGCUAUCCUA | 18.6 | 50.8 |  | 
CCCUCACAUGAGGAUCACCCAUGUCAGGAUAUUCGAGGCGCAAAUGCGCCAAAUGCAGGAAGAAGGGACGUGCC | 15.4 | 25.7 |  | 
AAUUGGAUGCAGAAGGCAUGGACGACUCGUCACAUUAACAUGAGGAUCACCCAUGUAAAAUAACAUGAGGAUAUGCAUCCUAAA |  |  | 9.81 | 6.15
CGUAACUGCAUAGGAUAUUGAUACAUGAGGAUCACCCAUGUUUUUCGGAUUAUAUAUAUACUUAGCAAGAAGGAUGGAGUUACG |  |  | 9.3 | 5.74
AGCUGUGGCAGAGGAUAUACAAUCCUAAUCCAUUGCAAAUAGCGAUGGACAUGAGGAUCACCCAUGUAGAAGGCUGUCUCAGCA | 297 | 65.2 |  | 
GGGCUCGGUGUGAGGAUAUUGGGUCUGAAAGGGCUCGAGAAGGCACAUGAGGAUCACCCAUGUAAGCUGGGUCU | 42.7 | 37.3 |  | 
UGUCGGAGCACAGGAUAUUACAUGAGGAUCACCCAUGUAUGAACCAAUAGCUGGAAACAGCAAUGUAAGAAGGCUGCUCCGACA | 5.6 | 5.71 |  | 
GUAUCAUACCAAGGAUAUUUAGGACUUGUGUAGACAUGAGGAUCACCCAUGUGGCGUUAGUCACGGGAGAAGGUGGUAUGAUAC |  |  | 78.5 | 18.8
ACGGUGGUCACAGGAUAUCCGGCCCGCGGGCCUGGAGAAGGGUGACUCAGAACCACAUGAGGAUCACCCAUGUGCCUUGCCGUA |  |  | 250 | 48.7
AAAACAUGAGGAUCACCCAUGUAAAGAUCAAUUAAAAUGAGUGAGGAUAUACUAAAUUAUUUAUAGUAGAAGGCACUGGGUACA |  |  | 25 | 26.3
UUACCCUCAGUAAGGAUAUCUUUAUCUGCUGAUUUAGAGAAGGUACAUGAGGAUCACCCAUGUGCGAUUGGGCA | 80.3 | 501 |  | 
AUAAGCUCGUCAGGAUAUGCGACACUGUUUCUGCAGUGUGGUAUGAUCACAUGAGGAUCACCCAUGUAGAAGGGACGAGCUUAU | 6.66 | 13.9 |  | 
CUUUUGUGAGGAUAUCAGUAGUAAUACAAUAGUAUUACUACUGAGAAGGCACAUGAGGAUCACCCAUGUUCCUC | 45 | 162 |  | 
GAUCAACAUGAGGAUCACCCAUGUGAGGAUAUGAUACUAUGUACUUCGGUACAUAGUAUCAGAAGGCAUGUGAA | 78.1 | 111 |  | 

Sequence | apparent Kd [1] [nM] | apparent Kd [2] [nM] | apparent Kd [3] [nM] | apparent Kd [4] [nM]
UUCAGCUCGUGAGGAUAUACAUGUGCUGGAAACAGCACUAAUUAAAUCACAUGAGGAUCACCCAUGUAGAAGGCACGAGCUGAG | 16.2 | 25.8 |  | 
CGAAGCCAAGGAUAUACAUGAGGAUCACCCAUGUGUUCCAGGCAAGCACAGCAGCGACGUAGAAGGUGGCUUCA | 17.6 | 41.7 |  | 
CAGCGAUAGCUGAAUGGUACAUGGGAGGAUAUGGGUUGACAUGAGGAUCACCCAUGUAAAUAAUACUAGAAGGCCCAUGUACCU |  |  | 191 | 9.38
AGCGCGGUCCACUUGGACGCCUACGAGGAUAUCCUGUCACAUGAGGAUCACCCAUGUAGGCACAUGGAGAAGGCGUAGAAAUCA |  |  | 60.9 | 7.22
GCGUAUAUAUGUUUUAUUUAACAGUCAGAAGGUGAUAAUACGACAUGAGGAUCACCCAUGUAAUUCAAGGAUAUGAUCUUACGC |  |  | 117 | 20.1
AACGAGGCAGGAUAUACAUGAGGAUCACCCAUGUGCUUGCAUGGCGUGGGAAGUCAACGUAGAAGGGCCAUGCC | 75.7 | 89.4 |  | 
GUCAUCACAUGAGGAUAUGCUCGGGUUUCCCGAGCAGAAGGCAUGGCAUACAUGAGGAUCACCCAUGUUGACAUUAAGAUUGUA |  |  | 10.3 | 6.73
GACUUUUCUGAGGAUAUUGCAUCAUACGAUUUAUAAGAAGGCAGAACAUGAGGAUCACCCAUGUGGGUUUUUAG | 41.7 | 91.1 |  | 
UCCUGGCGAGGAUAUACAAAGUUUUUUACGUUUUGUUACGAACAUGAGGAUCACCCAUGUAGAAGGUGCUACUG | 78 | 67.3 |  | 
GAAAUUCGGGCAGGAUAUGGGUGCCGUCAAGACAUGAGGAUCACCCAUGUCCCAUGCACGAGCGCUCAGAAGGGCUCAUUGCAG |  |  | 20.8 | 22
GCUUGUAGAGGAUAUACAAGGGCCUUAGCGAAUAACACCGCACAUGAGGAUCACCCAUGUAGAAGGCUACCACC | 15.6 | 77.6 |  | 
GUUAAACAUGAGGAUCACCCAUGUCAAUGUAGUCGAGGAUAUGGGCAGCUGUGAGGCGUACUAGAAGGCGAAAAGG |  |  | 270 | 57.5
GUCAUCGCAUGAGGAUAUGCUCGGGUUUCCCGAGCAGAAGGCAUGUCAUAAGACAUGAGGAUCACCCAUGUAGUUAAGAUUGUA |  |  | 192 | 12.5
AGAUCUCAAUAAGAUCCAAUACGAACAUGAGGAUCACCCAUGUAGGAUAUGCUAGAAGUAGAGUAGCAGAAGGACAAGUACCUU | 18.4 | 15.7 |  | 
UUAAUUCGAAACAUGAGGAUCACCCAUGUGUUGUGGUUAAUAUAGGAUAUGAGGAUACUUUUUUGUCAGAAGGAUGAUGGUACU |  |  | 11.8 | 10.8
AACAUCGCAGGAUAUUCGUGCUCAGACAUGAGGAUCACCCAUGUUUGGUGGGUUGGAGAAGGAGAAGGGCGAUGGA | 103 | 137 |  | 
ACUUGUUACUUAAUCAUUGAUUUGUAGGAUAUACGUACAUGAGGAUCACCCAUGUUACAUGGUAUGUAGAAGGACAUCUAAUUU | 11 | 11.2 |  | 
CCUAAGGACACAGGAUAUAGCGUGGUGGCCGGGCUCCAACGGCGAGCGGCGCUAGAAGGGUGACCACAUGAGGAUCACCCAUGU |  |  | 506 | 161
